Bioassay records deposited in PubChem by several laboratories.
WT yeast gro inh = growth inhibition of WT yeast, mitochondrial fusion screen; inhibition, % at 10 µM; AID 1362; hit rate 2.1% among 190,000; mitochondrial fusion phenotypic screen, WT strain; in the data active = inhibition above about 58%; tested in S. cerevisiae
Beta cell apopt = beta cell apoptosis inhibition; hit rate 0.8% among 300,000; INS-1E cytokine-induced death, ATP luminescence, 48 h; percent of positive-control rescue, neutral wells zero; protection from apoptosis, % (concentration not given with the values); AID 435005;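 active = Every replicate reaches about 75%, or at least half do and their mean reaches it too, limit read from the data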;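 note: higher means more ATP so stronger rescue from cytokine killing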
Efflux pump inh = inhibitors of Candida antifungal efflux pumps expressed in yeast; S. cerevisiae Candida pump triplex, Nile Red efflux; inhibition, % at 10 µM; hit rate 0.44% among 330,000;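 active = plate passing quality check with inhibition over a set limit, or well fluorescence over plate mean plus 4 SD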;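 note: Nile Red retained in pooled yeast measured as flow cytometry median fluorescence; higher means more Nile Red kept so more efflux inhibition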
CSC inhib = blocks cancer stem cells. cancer stem cell-like cells viability, luminescence. inhibition, % at 7.5 µM. hit rate 1.1% among 300,000. AID 2717; in the data active = inhibition above about 75%; tested in HMLE shEcad cells
T cruzi repl = T. cruzi replication inhibition | T. cruzi beta-gal in NIH3T3, luminescence, 90 h | inhibition, % (concentration not given with the values) | hit rate 1.4% among 300,000;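 active = mean inhibition across valid replicates above about 55%, limit read from the data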;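 note: signal also drops with host cell toxicity which is not excluded here; higher percent means less beta-gal luminescence so fewer parasites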
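Test system: β-gal T. cruzi (Tulahuen C4) inside NIH/3T3 cells / Quantity: 5,000 cells/well / Measured by: luminescence from GalScreen with 0.05% NP40, read after 60 min / Medium: DMEM plus 2% FBS / Measure: parasite load inhibition, % / Reagent: Tulahuen C4 trypomastigotes, 5000/well / Schedule: co-culture of at least 90 h after 3 h attachment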
SUMO Mot1 rescue = blocks SUMOylation pathway, rescuing yeast Mot1-301 growth; S. cerevisiae Mot1-301 growth rescue, ATP luminescence, 38.5C; percent above DMSO median, 100 means doubled; growth rescue, % at 18.8 µM; hit rate 1% among 320,000; AID 2716;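 active = every valid replicate shows activation above 250% relative to neutral control wells; inactive = the rest, any valid replicate at or below 250%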
Of the large screens only hits and unclear results are named; the others gave an inactive call. Shown are actives, neighbours in structure and some others; about 4.8% of the full set was active somewhere.

CC(C)(C)n1nnnc1C(c1ccc(C(F)(F)F)cc1)N(Cc1ccccc1)Cc1ccco1 (configuration not stated)	Beta cell apopt 117
COc1ccc(S(=O)(=O)N2CCC(C(=O)N3CCCCC3)CC2)cc1OC	WT yeast gro inh 61
COC(=O)C1(CC2CC(c3ccncc3)=NO2)CCN(C(=O)OC(C)(C)C)CC1 (configuration not stated)	none (no result: WT yeast gro inh, Efflux pump inh)
Cc1cc(NS(=O)(=O)c2ccc(NC(=O)C(C(C)C)N3C(=O)c4ccccc4C3=O)cc2)nc(C)n1 (configuration not stated)	none (no result: WT yeast gro inh)
CCN(C(=O)C1CC1)C1CCS(=O)(=O)C1 (configuration not stated)	none (no result: WT yeast gro inh)
NS(=O)(=O)c1ccc(N=Nc2ccc(O)c3ncccc23)cc1	Beta cell apopt 120.7, T cruzi repl 66.1 (no result: WT yeast gro inh)
CC1CN(Cc2cc(=O)n3ccsc3n2)CC(C)O1 (configuration not stated)	SUMO Mot1 rescue 278
Cc1nnc(SCc2nc3ccccc3s2)n1-c1ccccc1	none
CCCN(Cc1ccccc1)C(=S)Nc1ccc(SC(F)F)cc1	WT yeast gro inh 70 (no result: Beta cell apopt, Efflux pump inh, CSC inhib, SUMO Mot1 rescue)
CC(C)(C)c1c(Cl)c(O)c(-c2ccccc2)c(=O)n1-c1ccccc1	none (no result: Beta cell apopt, Efflux pump inh, CSC inhib, SUMO Mot1 rescue)
O=C(COc1ccc(Cl)cc1Cl)Nc1ccccn1	WT yeast gro inh 65.9 (no result: T cruzi repl)
COc1ccc(NC(=S)N2CCN(C(c3ccccc3)c3ccccc3)CC2)cc1OC	none
C(/CCc1ccccc1)=N\Nc1nc2ccccc2[nH]1	Beta cell apopt 88
Cc1ccccc1NC(=S)N(Cc1ccco1)C(C)c1cccs1 (configuration not stated)	none
COc1ccccc1OCC(O)CN1CCN(C(=O)c2ccccc2)CC1 (configuration not stated)	none (no result: WT yeast gro inh)
COc1cccc(CC2(CO)CCCN(Cc3sc(N4CCCC4)nc3Cl)C2)c1 (configuration not stated)	T cruzi repl 55
CC1CCN(CC(=O)NC(=O)NCc2ccccc2)CC1	SUMO Mot1 rescue 332
COc1ccc2c(c1)C(=O)CCC2c1ccccc1 (configuration not stated)	none (no result: WT yeast gro inh)
COc1ccc(-n2c(=O)/c(=C\c3cccs3)s/c2=C(/C#N)C(=O)N2CCN(C)CC2)cc1	none
COc1cc(Cl)c(CNC[C@H]2O[C@@H](n3cnc4c(N)ncnc43)[C@H](O)[C@@H]2O)c(Cl)c1O	none (no result: WT yeast gro inh, Beta cell apopt, CSC inhib, T cruzi repl, SUMO Mot1 rescue)
CCN1CCCc2cc(CN(CCN3CCOCC3)C(=S)Nc3ccc(OC)c(Cl)c3)ccc21	T cruzi repl 59
COc1cccc(C(=O)/C=C/c2ccc(N3CCCCC3)c([N+](=O)[O-])c2)c1	CSC inhib 86
CC(=O)N=c1c(C#N)cc2c(=O)n3ccccc3nc2n1CCCOC(C)C	none (no result: WT yeast gro inh)
Cc1noc(C)c1CCC(=O)N1CCCC(N2CCN(c3ccc(F)cc3)CC2)C1 (configuration not stated)	none (no result: WT yeast gro inh)
CN(C)CC#CCCCCCCC#CCN(C)C	SUMO Mot1 rescue 996
O=C(CCN1C(=O)C2CC=CCC2C1=O)Nc1cc(C(F)(F)F)ccc1N1CCCC1 (configuration not stated)	none (no result: WT yeast gro inh)
Cc1onc(-c2ccccc2Cl)c1C(=O)OCC(=O)N1CCCCC1	none (no result: WT yeast gro inh, T cruzi repl)
Cc1ccc(C)c(CNC(=O)Nc2ccccc2)c1	none (no result: WT yeast gro inh)
CCCCCCCCNc1ncnc2ccccc12	Beta cell apopt 101
COc1ccc(OC)c(NC(=O)c2cccc(Cn3cc(Br)c([N+](=O)[O-])n3)c2)c1	T cruzi repl 64 (no result: Beta cell apopt)
CC1c2ccccc2SC(CCCN(C)C)c2ccccc21 (configuration not stated)	T cruzi repl 54.7
CCOc1ccc(-c2cc(C(=O)NCCCn3ccnc3)c3ccccc3n2)cc1	none
O=C(NCc1ccco1)c1cnn2c(C(F)F)cc(-c3ccccc3)nc12	none
COc1cc(Cl)ccc1OCc1cc(C(=O)N(C)CC2CCCCO2)no1 (configuration not stated)	none (no result: WT yeast gro inh)
CCOc1cccc(Oc2ncccc2C(=O)/C(C#N)=C/N(C)C)c1	WT yeast gro inh 95
O=C(O)c1cc(S(=O)(=O)N2CCN(S(=O)(=O)c3ccc4ccccc4c3)CC2)ccc1Br	none (no result: WT yeast gro inh, T cruzi repl)
CCOC(=O)c1c2c(n(C)c1COC)C(=O)C(=O)c1ccc(Br)cc1-2	Beta cell apopt 105, CSC inhib 121 (no result: WT yeast gro inh)
COCCCn1c(SCc2cccc(C(F)(F)F)c2)nc2cc(OC)c(OC)cc2c1=N	CSC inhib 83, T cruzi repl 58
COC(=O)c1cc(O)cc(OC)c1Oc1cc(C)cc(O)c1C(=O)O	Beta cell apopt 89 (no result: WT yeast gro inh, T cruzi repl)
Cn1ccs/c1=N\C(=O)Nc1cccc(Cl)c1	none
COc1ccc(NC(=O)CN2C(=O)NC(C)(c3ccccc3)C2=O)cc1Cl (configuration not stated)	none (no result: WT yeast gro inh)
Cc1sc(NC(=O)c2ccccc2)c(C(c2ccc(Cl)cc2)N2CCN(CCO)CC2)c1C (configuration not stated)	WT yeast gro inh 91
Cc1cc(C)c[n+](C(C)C(=O)c2ccc(-c3ccccc3)cc2)c1 (configuration not stated)	Beta cell apopt 93
COCCN(Cc1cn[nH]c1-c1ccc2cc(OC)ccc2c1)C(C)C	T cruzi repl 65 (no result: WT yeast gro inh, Beta cell apopt, CSC inhib)
CN(C(=O)COC(=O)c1nc(Cl)c(Cl)c(Cl)c1Cl)C1CCS(=O)(=O)C1 (configuration not stated)	none (no result: Beta cell apopt, Efflux pump inh, CSC inhib, SUMO Mot1 rescue)
NNC(=O)c1cc2c(N3CCC(Cc4ccccc4)CC3)ncnc2s1	WT yeast gro inh 58
CN(C)CCNC(=O)COc1ccc(Cl)cc1Cl	none
C/C(CC1CC2=C(CC1(C)C)C(C)(C)CCC2)=N\NC(N)=S (configuration not stated)	WT yeast gro inh 76.0, T cruzi repl 55.7 (no result: Beta cell apopt, CSC inhib)
C(=N\Nc1nc(N2CCCCC2)nc(N2CCCCC2)n1)/c1c[nH]c2ccccc12	WT yeast gro inh 63
O=C(C1=C[C@@H](c2csc3ccccc23)C[C@@H](OCc2ccc(CO)cc2)O1)N1CCN(Cc2ccc3c(c2)OCO3)CC1	none (no result: Efflux pump inh)
O=C(Oc1cccc(Nc2ncnc3ccccc23)c1)c1ccccc1Cl	WT yeast gro inh 59
Cn1cc(S(=O)(=O)Nc2cccc3ccccc23)c(=O)n(C)c1=O	none (no result: WT yeast gro inh)
Cc1ccc(C)c(NC(=S)NCCSc2ccc(Cl)cc2)c1	WT yeast gro inh 77.8
COCC1CCCCN1Cc1cn[nH]c1-c1ccc2cc(OC)ccc2c1 (configuration not stated)	T cruzi repl 70
CC(C)[C@H](NC(=O)c1ccccc1)C(=O)OCC(=O)Nc1sccc1C(N)=O	none (no result: WT yeast gro inh, T cruzi repl)
CCOc1ccc(NC(=S)N2CCc3cc(OC)c(OC)cc3C2COc2ccc3c(C)cc(=O)oc3c2)cc1 (configuration not stated)	none
Cc1cc(Cl)ccc1OCC(O)CNCCc1ccc(S(N)(=O)=O)cc1 (configuration not stated)	SUMO Mot1 rescue 308.6 (no result: WT yeast gro inh)
C/C(=N\NC(=O)c1nnn(-c2nonc2N)c1CN1CCOCC1)c1ccc(CC(C)C)cc1	none (no result: WT yeast gro inh)
O=C(CN(CC1CCCO1)C(=O)CNS(=O)(=O)c1ccc(Cl)cc1)NCC1CCCO1 (configuration not stated)	none (no result: Beta cell apopt)
CCN1N=C(C)C=C(c2ccccc2)n2c1nc1ccccc12	none (no result: WT yeast gro inh)
Cc1nsc2nc3c(F)c(F)c(F)c(F)c3cc12	none (no result: WT yeast gro inh)
COc1cccc(CC2(CO)CCCN(Cc3cc4ccccc4[nH]3)C2)c1 (configuration not stated)	T cruzi repl 67
CCCCNC(=S)N1CCn2cccc2C1c1ccc(F)cc1 (configuration not stated)	WT yeast gro inh 61
CN(C)CCCN(C(=O)c1ccc(C(=O)c2ccccc2)cc1)c1nc2ccc(F)cc2s1	T cruzi repl 57 (no result: WT yeast gro inh)
